Key:
Format in all cases: functional
NCI-H522 = assay: Growth inhibition of human NCI-H522 cells assessed as growth percentage at 10 uM incubated for 48 hrs by sulforhodamine B assay relative to control; conditions: NCI-H522, 48 h, read-out: Activity
In short: (§1)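 NCI-60 one-dose screen. Cells in RPMI 1640 with 5% FBS and 2 mM L-glutamine, seeded at 5,000–40,000 cells/well according to doubling time, and preincubated overnight at 37 °C, 5% CO2. A time-zero plate was TCA-fixed at drug addition. Compound from DMSO stock, final 10 µM, 48 h; DMSO vehicle controls. Fixation with TCA, 10% final (16% for suspension cells). SRB stain, Tris solubilization, A515. Result given as % growth versus untreated cells.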

DU-145 = assay: Growth inhibition of human DU145 cells assessed as growth percentage at 10 uM incubated for 48 hrs by sulforhodamine B assay relative to control; conditions: DU-145, 48 h, read-out: Activity
In short: (§2)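 NCI-60 one-dose screen: cells in RPMI 1640 with 5% FBS and 2 mM L-glutamine, plated at 5,000–40,000 cells/well and preincubated 24 h at 37 °C, 5% CO2. Compound is added from a DMSO stock to a final 10 µM and incubated 48 h. Cells are TCA-fixed and stained with sulforhodamine B, read at 515 nm. Output is % growth versus untreated control, with a time-zero plate.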

RPMI-8226 = assay: Growth inhibition of human RPMI8226 cells assessed as growth percentage at 10 uM incubated for 48 hrs by sulforhodamine B assay relative to control; conditions: RPMI-8226, 48 h, read-out: Activity
In short: (§3)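 NCI-60 single-dose screen. Cells were grown in RPMI 1640 with 5% FBS and 2 mM L-glutamine and plated at 5,000–40,000 cells/well. After an overnight preincubation at 37 °C in 5% CO2, compound was added at a final 10 µM from a DMSO stock, with DMSO/PBS controls. After 48 h, cells were TCA-fixed and stained with 0.4% SRB, and absorbance was read at 515 nm. Growth is given as a percentage of untreated control.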

NCI-H322M = assay: Growth inhibition of human NCI-H322M cells assessed as growth percentage at 10 uM incubated for 48 hrs by sulforhodamine B assay relative to control; conditions: read-out: Activity; in short: as §1
SK-OV-3 = assay: Growth inhibition of human SKOV3 cells assessed as growth percentage at 10 uM incubated for 48 hrs by sulforhodamine B assay relative to control; conditions: SK-OV-3, 48 h, read-out: Activity; in short: as §3
HL-60(TB) = assay: Growth inhibition of human HL-60(TB) cells assessed as growth percentage at 10 uM incubated for 48 hrs by sulforhodamine B assay relative to control; conditions: HL-60, 48 h, read-out: Activity
In short: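 NCI-60 single-dose screen. Cells in RPMI 1640 with 5% FBS and 2 mM L-glutamine are plated at 5,000–40,000 cells/well and preincubated overnight at 37 °C, 5% CO2. Compound is added from a DMSO stock at 10 µM final for 48 h. Cells are TCA-fixed (suspension cells 16% final) and stained with SRB. Absorbance is read at 515 nm, and percentage growth is calculated against untreated controls with a time-zero plate.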

SK-MEL-5 = assay: Growth inhibition of human SK-MEL-5 cells assessed as growth percentage at 10 uM incubated for 48 hrs by sulforhodamine B assay relative to control; conditions: SK-MEL-5, 48 h, read-out: Activity; in short: as §3
OVCAR-3 = assay: Growth inhibition of human OVCAR3 cells assessed as growth percentage at 10 uM incubated for 48 hrs by sulforhodamine B assay relative to control; conditions: OVCAR-3, 48 h, read-out: Activity; in short: as §1
HCT-116 = assay: Growth inhibition of human HCT116 cells assessed as growth percentage at 10 uM incubated for 48 hrs by sulforhodamine B assay relative to control; conditions: HCT-116, 48 h, read-out: Activity; in short: as §2
SNB-19 = assay: Growth inhibition of human SNB19 cells assessed as growth percentage at 10 uM incubated for 48 hrs by sulforhodamine B assay relative to control; conditions: SNB-19, 48 h, read-out: Activity; in short: as §3
BT-549 = assay: Growth inhibition of human BT549 cells assessed as growth percentage at 10 uM incubated for 48 hrs by sulforhodamine B assay relative to control; conditions: BT-549, 48 h, read-out: Activity; in short: as §2
HT-29 = assay: Growth inhibition of human HT-29 cells assessed as growth percentage at 10 uM incubated for 48 hrs by sulforhodamine B assay relative to control; conditions: HT-29, 48 h, read-out: Activity; in short: as §1
SK-MEL-28 = assay: Growth inhibition of human SK-MEL-28 cells assessed as growth percentage at 10 uM incubated for 48 hrs by sulforhodamine B assay relative to control; conditions: SK-MEL-28, 48 h, read-out: Activity; in short: as §3
Hs-578T = assay: Growth inhibition of human Hs 578T cells assessed as growth percentage at 10 uM incubated for 48 hrs by sulforhodamine B assay relative to control; conditions: read-out: Activity; in short: as §1
OVCAR-4 = assay: Growth inhibition of human OVCAR4 cells assessed as growth percentage at 10 uM incubated for 48 hrs by sulforhodamine B assay relative to control; conditions: OVCAR-4, 48 h, read-out: Activity; in short: as §1
A498 = assay: Growth inhibition of human A498 cells assessed as growth percentage at 10 uM incubated for 48 hrs by sulforhodamine B assay relative to control; conditions: A498, 48 h, read-out: Activity; in short: as §2
MDA-MB-231 = assay: Growth inhibition of human MDA-MB-231 cells assessed as growth percentage at 10 uM incubated for 48 hrs by sulforhodamine B assay relative to control; conditions: MDA-MB-231, 48 h, read-out: Activity; in short: as §1
U-251 = assay: Growth inhibition of human U251 cells assessed as growth percentage at 10 uM incubated for 48 hrs by sulforhodamine B assay relative to control; conditions: U-251, 48 h, read-out: Activity; in short: as §3
SR = assay: Growth inhibition of human SR cells assessed as growth percentage at 10 uM incubated for 48 hrs by sulforhodamine B assay relative to control; conditions: read-out: Activity; in short: as §3
UACC-62 = assay: Growth inhibition of human UACC62 cells assessed as growth percentage at 10 uM incubated for 48 hrs by sulforhodamine B assay relative to control; conditions: UACC-62, 48 h, read-out: Activity; in short: as §3
PC-3 = assay: Growth inhibition of human PC3 cells assessed as growth percentage at 10 uM incubated for 48 hrs by sulforhodamine B assay relative to control; conditions: PC-3, 48 h, read-out: Activity; in short: as §3
LOX IMVI = assay: Growth inhibition of human LOXIMVI cells assessed as growth percentage at 10 uM incubated for 48 hrs by sulforhodamine B assay relative to control; conditions: read-out: Activity; in short: as §1
ACHN = assay: Growth inhibition of human ACHN cells assessed as growth percentage at 10 uM incubated for 48 hrs by sulforhodamine B assay relative to control; conditions: read-out: Activity; in short: as §2
NCI-H460 = assay: Growth inhibition of human NCI-H460 cells assessed as growth percentage at 10 uM incubated for 48 hrs by sulforhodamine B assay relative to control; conditions: NCI-H460, 48 h, read-out: Activity; in short: as §1

| Structure (SMILES) | growth at 10 µM (NCI-H522) [%] | growth at 10 µM (DU-145) [%] | growth at 10 µM (RPMI-8226) [%] | growth at 10 µM (NCI-H322M) [%] | growth at 10 µM (SK-OV-3) [%] | growth at 10 µM (SK-MEL-5) [%] | growth at 10 µM (HCT-116) [%] | growth at 10 µM (SNB-19) [%] | growth at 10 µM (BT-549) [%] | growth at 10 µM (HT-29) [%] | growth at 10 µM (SK-MEL-28) [%] | growth at 10 µM (Hs-578T) [%] | growth at 10 µM (OVCAR-4) [%] | growth at 10 µM (MDA-MB-231) [%] | growth at 10 µM (U-251) [%] | growth at 10 µM (UACC-62) [%] | growth at 10 µM (PC-3) [%] | growth at 10 µM (LOX IMVI) [%] | growth at 10 µM (ACHN) [%] | growth at 10 µM (NCI-H460) [%] | also measured |
| --- | --- | --- | --- | --- | --- | --- | --- | --- | --- | --- | --- | --- | --- | --- | --- | --- | --- | --- | --- | --- | --- |
| CC1(C)CC(=O)C2=C(C1)NC(=O)NC2c1ccc2c(c1)OCO2 (racemic) | 93.9 | 107 | 110 | 105 | 112 | 100 | 101 | 108 | 109 | 114 | 111 | 113 | 102 | 111 | 103 | 107 | 99.4 | 99.3 | 109 | 117 | growth at 10 µM (HL-60(TB)): 97.6%; growth at 10 µM (OVCAR-3): 115%; growth at 10 µM (A498): 124%; growth at 10 µM (SR): 118% |
| CC1=C(C(=O)c2ccccc2)C(c2ccc3c(c2)OCO3)NC(=O)N1 (racemic) | 90.3 | 105 | 100 | 99.5 | 109 | 98.8 | 98.9 | 101 | 95.6 | 105 | 117 | 102 | 99.9 | 102 | 96.5 | 94.3 | 103 | 97.3 | 108 | 114 | growth at 10 µM (HL-60(TB)): 105%; growth at 10 µM (OVCAR-3): 106%; growth at 10 µM (SR): 101% |
| CC(=O)N1C(=S)NC(C)=C(C(=O)OCc2ccccc2)C1c1ccc2c(c1)OCO2 (racemic) | 75.7 | 95 | 54.8 | 101 | 79.2 | 91.2 | 41.4 | 87.8 | 88.8 | 52.2 | 102 | 76.8 | 99.3 | 84.5 | 58.2 | 75.3 | 81.3 | 74.1 | 95.5 | 77.9 | growth at 10 µM (HL-60(TB)): 33.6%; growth at 10 µM (OVCAR-3): 104%; growth at 10 µM (A498): 92% |
| COCCOC(=O)C1=C(C)NC(=S)N(C(C)=O)C1c1ccc2c(c1)OCO2 (racemic) | 91.6 | 106 | 97.7 | 101 | 97 | 104 | 103 | 99.3 | 103 | 106 | 106 | 93.7 | 87.6 | 97.8 | 94.8 | 98.2 | 97.8 | 97.2 | 102 | 104 | growth at 10 µM (HL-60(TB)): 97.8%; growth at 10 µM (OVCAR-3): 101%; growth at 10 µM (A498): 85.3% |
| CC1=C(C(=O)OCc2ccccc2)C(c2ccc3c(c2)OCO3)n2c(nc3ccccc32)N1 (racemic) | 8 to 26.3 | 49 to 53.5 | 39.9 | 47 to 55 | 27 to 41.7 | 25.5 to 28 | 18.8 to 25 | 33 to 41.6 | 44 to 50.5 | 7 to 14.4 | 52 to 61.8 | 0.75 to 14 | 54 to 73.8 | 64 to 68.6 | 31 to 36.3 | 22 to 46.2 | 35 to 41.1 | 34.6 to 38 | 36 to 38.4 | 6.62 to 8 | growth at 10 µM (SR): 9.81 to 43% |

— ChEMBL document CHEMBL4406880, “Design, synthesis, and bioactivity of dihydropyrimidine derivatives as kinesin spindle protein inhibitors” (Bioorg Med Chem, 2019)
